# Experimental data of several laboratories.
# Compare with care: the assays were run in different laboratories.
# Target: Rho-associated protein kinase 2 (ROCK2, Homo sapiens, UniProt O75116)
Structure (SMILES),test,conditions,quantity,result
CCCS(=O)(=O)Nc1ccc(F)c(C(=O)c2c[nH]c3ncc(-c4ccc(Cl)cc4)cc23)c1F,"enzyme activity, inhibitor",1 µM,inhibition,< 10%
Nc1nc(Nc2ccccc2)sc1C(=O)c1c(F)cccc1F,"enzyme activity, inhibitor",10 µM,remaining activity,55%
CC(=O)C1=C(C)N(c2cccc(C(F)(F)F)c2)C(=O)N[C@@H]1c1ccc(C#N)nc1,"cell-free assay, competition with immobilised ligand",1 µM,remaining binding,86.1%
CNCc1ccc(-c2cc(-c3nc(-c4ccc(S(=O)(=O)C(C)C)cc4)cnc3N)on2)cc1,"enzyme activity, inhibitor",2 µM,inhibition,13%
Cn1c(=O)n(-c2ccc(C(C)(C)C#N)cc2)c2c3cc(-c4cnc5ccccc5c4)ccc3ncc21,"enzyme activity, inhibitor",10 µM,remaining activity,84%
CCN(CC)CCNC(=O)c1c(C)[nH]c(/C=C2\C(=O)Nc3ccc(F)cc32)c1C,cell-free assay,0.5 µM,remaining signal,72.1%
NS(=O)(=O)c1cc(NC(=O)C2(c3ccccc3Cl)CC2)ccc1Oc1cccc(Cl)c1,"cell-free assay, competition with immobilised ligand",1 µM,remaining binding,100%
O=C1NC(=O)c2cc(Nc3ccc(F)cc3)c(Nc3ccc(F)cc3)cc21,cell-free assay,0.5 µM,remaining signal,92.8%
CC(C)c1ccc(NC(=O)c2cccs2)c(-c2nc3ccccc3[nH]c2=O)c1,"enzyme activity, inhibitor",1 µM,activity vs control,119%
O=C(Nc1cnn(-c2csc(C(=O)NC3COC3)c2)c1)Nc1ccccc1Cl,"enzyme activity, inhibitor",5 µM,remaining activity,100%
C[C@H](c1ccnc(Nc2nc3ccc(-c4cc(N(C)C)ncn4)cc3[nH]2)c1)N1CCN(C(=O)CC(F)(F)F)CC1,"cell-free assay, competition with immobilised ligand",0.1 µM,remaining binding,100%
CC/C(=N\NC(=O)C(C)Nc1ccccc1)c1ccc(O)c(C)c1O (stereo not shown),"enzyme activity, inhibitor",0.1 µM,inhibition,25.7%
COc1ccc2c(c1)O[C@H](c1ccc(OC)c(OC)c1)C[C@@H]2NC(=O)C1(c2ccc3c(c2)OC(F)(F)O3)CC1,"cell-free assay, competition with immobilised ligand",1 µM,remaining binding,88%
COc1cc(Cl)c(C(=O)N[C@@H](CN[C@H]2CC[C@@H](N)CC2)Cc2ccc(C#N)cc2)cc1-c1ccc(CN[C@H](C)c2ccc(C)cc2)o1,"enzyme activity, inhibitor",1 µM,remaining activity,96%
Cc1cc(NC(=O)c2cccc3cc(-c4cccc5[nH]nc(N)c45)ccc23)ccc1F,"enzyme activity, inhibitor",0.1 µM,activity vs control,98%
Cc1ccc(Nc2nccc(N(C)c3ccc4c(C)n(C)nc4c3)n2)cc1S(N)(=O)=O,"enzyme activity, inhibitor",10 µM,inhibition,-27%
CC(=O)N1CCC(c2ccc(C(=O)NC3=NCCN3)cc2C(F)(F)F)CC1,"cell-free assay, competition with immobilised ligand",1 µM,remaining binding,73%
O=C(Nc1cnn(-c2csc(C(=O)NC3COC3)c2)c1)Nc1c(F)cccc1Cl,"enzyme activity, inhibitor",5 µM,remaining activity,107%
Cn1cncc1C1=CN(c2ncnc3[nH]cnc23)CCS1,"enzyme activity, inhibitor, radiometric",50 nM,inhibition,19.6%
CNC(=O)c1cc(Oc2ccc(NC(=O)Nc3ccc(Cl)c(C(F)(F)F)c3)cc2)ccn1,"enzyme activity, inhibitor",10 µM,inhibition,38%
O=C(CSc1nc2nccnc2c(=O)n1CCc1ccccc1)Nc1nccs1,"enzyme activity, inhibitor",10 µM,inhibition,2%
O=C(NCc1ncc(C(F)(F)F)cc1Cl)c1ccc2c(c1)C1(CCS(=O)(=O)CC1)[C@H](C1CC1)N2S(=O)(=O)c1ccc(F)cc1,"cell-free assay, competition with immobilised ligand",1 µM,remaining binding,95%
CC(C)(C)C(=O)c1sc(NC2CCCCC2)nc1N,"enzyme activity, inhibitor",10 µM,remaining activity,107%
N#CCCc1ccc2c(c1)-c1[nH]c3ccc([N+](=O)[O-])cc3c1CC(=O)N2,cell-free assay,0.5 µM,remaining signal,28.6%
O=C(Nc1cnc(Oc2ccc(F)cc2)nc1)N1CCc2ncccc2[C@@H]1c1ccc(F)cc1,"cell-free assay, competition with immobilised ligand",1 µM,remaining binding,100%
COc1cc(Nc2cnc(C#N)c(O[C@H](C)CN(C)C)n2)ncc1-c1cnn(C)c1,"enzyme activity, inhibitor, radiometric",10 µM,remaining activity,40%
COc1cc2ncnc(Nc3ccc(Oc4ccccc4)cc3C)c2cc1OC,"enzyme activity, inhibitor",1 µM,inhibition,1%
CCCOc1ccc(OC)c(F)c1C(=O)c1ccc(C(=O)N[C@@H]2CNC[C@H]2NC(=O)c2ccc3[nH]ncc3c2)cc1,"enzyme activity, inhibitor",0.75 µM,remaining activity,4%
CN(c1ncccc1CNc1nc(Nc2ccc3c(c2)CC(=O)N3)ncc1C(F)(F)F)S(C)(=O)=O,"enzyme activity, inhibitor",1 µM,inhibition,11.3%
c1ccc2c(-c3ccncc3)c[nH]c2c1,cell-free assay,0.5 µM,remaining signal,71.9%
CN(C(=O)c1ccccc1)c1cc(N(C)c2ccc3c(c2)CCc2ccc(C(=O)NCCN4CCOCC4)cc2C3=O)ccc1F,"cell-free assay, competition with immobilised ligand",1 µM,remaining binding,100%
Oc1cccc(-c2nc(N3CCOCC3)c3oc4ncccc4c3n2)c1,"enzyme activity, inhibitor",10 µM,remaining activity,91%
CNc1cccc2cc(C(=O)Nc3ccc(C(=O)O)cc3)c(=O)[nH]c12,"enzyme activity, inhibitor",10 µM,inhibition,7.9%
Cn1cnc(Br)c1C1=CN(c2ncnc3[nH]cnc23)CCS1,"enzyme activity, inhibitor, radiometric",2 µM,inhibition,77.6%
CC(C)(C)c1nc2c(s1)c1nc(N)ncc1c1ccc(NS(=O)(=O)c3c(F)cccc3F)c(F)c12,"enzyme activity, inhibitor, radiometric",1 µM,remaining activity,100%
Cc1cnc(NC2CCOCC2)nc1-n1cnc(C(=O)NC(CN)c2cc(F)cc(Cl)c2)c1 (stereo not shown),"enzyme activity, inhibitor, radiometric",1 µM,remaining activity,25%
CN1CC(Oc2cnc(C#N)cc2-c2ccn3nc(NC(=O)C4CC4)cc3c2)C1,"enzyme activity, inhibitor",1 µM,inhibition,5%
